In ChEMBL document CHEMBL4020814, “Synthesis, Binding Mode, and Antihyperglycemic Activity of Potent and Selective (5-Imidazol-2-yl-4-phenylpyrimidin-2-yl)[2-(2-pyridylamino)ethyl]amine Inhibitors of Glycogen Synthase Kinase 3” (J Med Chem, 2017):

Columns and labels:
Angiopoietin-1 receptor = Angiopoietin-1 receptor (Homo sapiens, UniProt Q02763)
[1] = target: Casein kinase I isoform epsilon (Homo sapiens, UniProt P49674); assay: Inhibition of human CK1epsilon using biotin peptide substrate after 1 hr by scintillation counting method
Chain of Casein kinase I isoform epsilon (P49674 whole entry, canonical isoform): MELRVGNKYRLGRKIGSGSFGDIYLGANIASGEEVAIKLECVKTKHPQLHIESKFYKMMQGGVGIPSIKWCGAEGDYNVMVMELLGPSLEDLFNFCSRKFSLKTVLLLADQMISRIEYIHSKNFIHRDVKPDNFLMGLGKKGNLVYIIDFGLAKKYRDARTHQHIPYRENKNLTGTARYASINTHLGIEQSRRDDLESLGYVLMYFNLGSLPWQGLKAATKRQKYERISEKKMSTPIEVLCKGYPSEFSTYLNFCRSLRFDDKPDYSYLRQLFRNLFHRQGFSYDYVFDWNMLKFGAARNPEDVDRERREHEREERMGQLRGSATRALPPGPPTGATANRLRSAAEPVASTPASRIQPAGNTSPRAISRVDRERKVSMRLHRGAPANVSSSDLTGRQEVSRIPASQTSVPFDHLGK

[2] = Stability in human liver microsomes assessed as half life; assay type: ADME, microsome
Rattus norvegicus [3] = assay: Toxicity in diabetic ZDF rat assessed as increase in beta-catenin mRNA levels in brain administered at 130 mg/kg/day infused over 20 hrs; assay type: organism-based; settings: in vivo
[4] = Oral bioavailability in diabetic ZDF fa/fa rat at 8 mg/kg administered 4.5 and 0.5 hrs prior to oral glucose challenge; assay type: ADME, organism-based; settings: in vivo
[5] = Plasma concentration in diabetic db/db mouse at 30 mg/kg administered at 4.5 and 0.5 hrs prior to oral glucose challenge measured 20 mins post second dose; settings: plasma
[6] = Half life in diabetic ZDF fa/fa rat at 8 mg/kg administered 4.5 and 0.5 hrs prior to oral glucose challenge; assay type: ADME, organism-based; settings: in vivo
Mus musculus [7] = assay: Effect on insulin level in diabetic ob/ob mouse administered at 30 mg/kg, po measured post glucose challenge; assay type: ADME, organism-based; settings: in vivo
How it was run: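 ob/ob mice aged 9–10 weeks, 6–8 per group, given an oral glucose tolerance test with oral dosing at −4.5 and −0.5 h (vehicle captisol). Plasma glucose and insulin were measured after the glucose challenge. Values are mean ± SEM.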

Mus musculus [8] = assay: Effect on urine glucose levels in diabetic db/db mouse administered orally at 4.5 and 0.5 hrs prior to oral glucose challenge; assay type: ADME; settings: in vivo
Rattus norvegicus [9] = assay: Effect on plasma glucose levels in lean ZDF fa/fa rat administered at 30 mg/kg dosed at 4.5 and 0.5 hrs prior to oral glucose challenge by oral glucose tolerance test; assay type: ADME, organism-based; settings: in vivo
Rattus norvegicus [10] = assay: Reduction in plasma insulin level in diabetic ZDF fa/fa rat at 30 mg/kg, po administered as single dose measured after 60 mins; assay type: ADME, organism-based; settings: in vivo, 1 h
How it was run: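 Twelve-week-old male ZDF (fa/fa) rats with fasted basal glucose of 500–550 mg/dL, food removed 3–4 h before dosing. A single oral dose was given with vehicle 15% captisol. Plasma glucose and insulin were measured from serial tail-snip bleeds, n = 8/group, mean ± SEM.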

[11] = Half life in po dosed diabetic ZDF rat; assay type: ADME, organism-based; settings: in vivo
[12] = Oral bioavailability in diabetic ZDF rat; assay type: ADME, organism-based; settings: in vivo
[13] = Cmax in po dosed diabetic ZDF rat; assay type: ADME, organism-based; design: route oral; settings: in vivo
[14] = AUC in po dosed diabetic ZDF rat; assay type: ADME, organism-based; settings: in vivo
[15] = Clearance in iv dosed diabetic ZDF rat; assay type: ADME, organism-based; settings: in vivo
How it was run: (§1)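 ZDF (fa/fa) rats dosed intravenously; clearance and steady-state volume of distribution derived from plasma concentration–time data.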

[16] = Volume of distribution at steady state in iv dosed diabetic ZDF rat; assay type: ADME, organism-based; settings: in vivo, read-out: Vdss
How it was run: as §1

Rattus norvegicus [17] = assay: Effect on plasma insulin level in diabetic ZDF fa/fa rat assessed as plasma insulin levels at 5 mg/kg, iv prime dose with continuous infusion at 64 ug/kg/min for 4 days (reference value: 3.9 +/- 0.6 ng/ml); assay type: ADME, organism-based; settings: in vivo, 96 h
Rattus norvegicus [18] = assay: Toxicity in diabetic ZDF rat assessed as increase in beta-catenin mRNA levels in liver administered at 130 mg/kg/day infused over 20 hrs; assay type: organism-based; settings: in vivo
Rattus norvegicus [19] = assay: Toxicity in diabetic ZDF rat assessed as increase in beta-catenin mRNA levels in lungs administered at 130 mg/kg/day infused over 20 hrs; assay type: organism-based; settings: in vivo
Rattus norvegicus [20] = assay: Toxicity in diabetic ZDF rat assessed as increase in beta-catenin mRNA levels in colon administered at 130 mg/kg/day infused over 20 hrs; assay type: organism-based; settings: in vivo
Rattus norvegicus [21] = assay: Toxicity in diabetic ZDF rat assessed as increase in beta-catenin mRNA levels in adipose tissue administered at 130 mg/kg/day infused over 20 hrs; assay type: organism-based; settings: in vivo
Rattus norvegicus [22] = assay: Toxicity in diabetic ZDF rat assessed as increase in cyclin D1 mRNA levels in brain administered at 130 mg/kg/day infused over 20 hrs; assay type: organism-based; settings: in vivo
Rattus norvegicus [23] = assay: Toxicity in diabetic ZDF rat assessed as increase in cyclin D1 mRNA levels in liver administered at 130 mg/kg/day infused over 20 hrs; assay type: organism-based; settings: in vivo
Rattus norvegicus [24] = assay: Toxicity in diabetic ZDF rat assessed as increase in cyclin D1 mRNA levels in lung administered at 130 mg/kg/day infused over 20 hrs; assay type: organism-based; settings: in vivo
Rattus norvegicus [25] = assay: Toxicity in diabetic ZDF rat assessed as increase in cyclin D1 mRNA levels in colon administered at 130 mg/kg/day infused over 20 hrs; assay type: organism-based; settings: in vivo
Rattus norvegicus [26] = assay: Toxicity in diabetic ZDF rat assessed as increase in cyclin D1 mRNA levels in adipose tissue administered at 130 mg/kg/day infused over 20 hrs; assay type: organism-based; settings: in vivo
Mus musculus [27] = assay: Effect on insulin level in diabetic db/db mouse at 30 mg/kg administered at 4.5 and 0.5 hrs prior to oral glucose challenge; assay type: ADME, organism-based; settings: in vivo
How it was run: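 db/db mice, 6–8 per group, fasted ~6 h (food removed 3 h before prebleed), dosed orally at −4.5 and −0.5 h relative to oral glucose (vehicle 10% captisol). Tail-snip blood glucose was read by glucometer or analyzer; plasma insulin was measured by ELISA.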

Mus musculus [28] = species on record: Mus musculus; assay: Effect on insulin levels in streptozotocin-treated mouse fed with high fat diet; assay type: ADME; settings: in vivo
How it was run: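 Mice on a high-fat diet with intermittent streptozotocin were dosed orally at −4.5 and −0.5 h before oral glucose challenge. Post-challenge glucose AUC and insulin were measured.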

Rattus norvegicus [29] = assay: Effect on plasma insulin level in obese ZDF fa/fa rat at 30 mg/kg dosed at 4.5 and 0.5 hrs prior to oral glucose challenge measured at -250 mins (reference value: 7.2 +/- 0.6 ng/ml); assay type: ADME, organism-based; settings: in vivo
Rattus norvegicus [30] = assay: Effect on plasma insulin level in obese ZDF fa/fa rat at 30 mg/kg dosed at 4.5 and 0.5 hrs prior to oral glucose challenge measured at -45 mins (reference value: 6.9 +/- 0.3 ng/ml); assay type: ADME, organism-based; settings: in vivo
Rattus norvegicus [31] = assay: Effect on plasma insulin level in obese ZDF fa/fa rat at 30 mg/kg dosed at 4.5 and 0.5 hrs prior to oral glucose challenge measured at 25 mins (reference value: 8.5 +/- 0.7 ng/ml); assay type: ADME, organism-based; settings: in vivo
Rattus norvegicus [32] = assay: Effect on plasma insulin level in obese ZDF fa/fa rat at 30 mg/kg dosed at 4.5 and 0.5 hrs prior to oral glucose challenge measured at 60 mins (reference value: 7.8 +/- 0.8 ng/ml); assay type: ADME, organism-based; settings: in vivo
Rattus norvegicus [33] = assay: Effect on plasma insulin level in lean ZDF fa/fa rat at 30 mg/kg dosed at 4.5 and 0.5 hrs prior to oral glucose challenge measured at -250 mins (reference value: 0.2 +/- 0.1 ng/ml); assay type: ADME, organism-based; settings: in vivo
Rattus norvegicus [34] = assay: Effect on plasma insulin level in lean ZDF fa/fa rat at 30 mg/kg dosed at 4.5 and 0.5 hrs prior to oral glucose challenge measured at -45 mins (reference value: 0.2 +/- 0.1 ng/ml); assay type: ADME, organism-based; settings: in vivo
Rattus norvegicus [35] = assay: Effect on plasma insulin level in lean ZDF fa/fa rat at 30 mg/kg dosed at 4.5 and 0.5 hrs prior to oral glucose challenge measured at 25 mins (reference value: 0.4 +/- 0.1 ng/ml); assay type: ADME, organism-based; settings: in vivo
Rattus norvegicus [36] = assay: Effect on plasma insulin level in lean ZDF fa/fa rat at 30 mg/kg dosed at 4.5 and 0.5 hrs prior to oral glucose challenge measured at 60 mins (reference value: 0.3 +/- 0.1 ng/ml); assay type: ADME, organism-based; settings: in vivo, 1 h

Chain of Angiopoietin-1 receptor (Q02763 whole entry, canonical isoform): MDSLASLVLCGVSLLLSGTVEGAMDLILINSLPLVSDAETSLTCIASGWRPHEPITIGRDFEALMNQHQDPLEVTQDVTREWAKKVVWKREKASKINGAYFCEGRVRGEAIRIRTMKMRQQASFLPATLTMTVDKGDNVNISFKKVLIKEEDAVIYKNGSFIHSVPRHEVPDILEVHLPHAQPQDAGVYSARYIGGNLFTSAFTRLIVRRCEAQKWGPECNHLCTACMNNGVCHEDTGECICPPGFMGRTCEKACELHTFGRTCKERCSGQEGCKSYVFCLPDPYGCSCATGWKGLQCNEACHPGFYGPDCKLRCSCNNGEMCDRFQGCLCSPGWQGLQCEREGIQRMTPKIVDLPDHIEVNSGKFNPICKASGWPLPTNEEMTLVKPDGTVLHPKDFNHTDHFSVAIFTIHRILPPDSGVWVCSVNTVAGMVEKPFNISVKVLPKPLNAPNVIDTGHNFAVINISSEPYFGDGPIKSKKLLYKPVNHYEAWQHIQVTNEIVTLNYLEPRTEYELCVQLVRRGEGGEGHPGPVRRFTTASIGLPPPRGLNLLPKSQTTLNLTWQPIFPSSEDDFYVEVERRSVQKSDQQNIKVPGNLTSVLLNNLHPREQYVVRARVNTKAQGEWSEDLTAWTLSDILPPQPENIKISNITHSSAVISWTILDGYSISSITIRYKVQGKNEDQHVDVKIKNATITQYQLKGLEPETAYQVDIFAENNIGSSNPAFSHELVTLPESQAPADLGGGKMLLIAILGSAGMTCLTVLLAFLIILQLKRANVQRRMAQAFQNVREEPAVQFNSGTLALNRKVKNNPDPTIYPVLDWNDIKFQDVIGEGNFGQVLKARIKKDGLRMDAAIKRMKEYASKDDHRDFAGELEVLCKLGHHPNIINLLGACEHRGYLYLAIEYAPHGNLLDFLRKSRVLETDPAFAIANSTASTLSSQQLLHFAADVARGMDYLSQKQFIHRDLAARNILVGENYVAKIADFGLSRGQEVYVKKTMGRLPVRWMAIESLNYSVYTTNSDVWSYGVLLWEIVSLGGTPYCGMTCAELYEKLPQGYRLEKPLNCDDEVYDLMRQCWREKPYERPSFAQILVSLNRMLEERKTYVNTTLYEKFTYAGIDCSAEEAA

In the case of `Cc1c[nH]c(-c2cnc(NCCNc3ccc(C#N)cn3)nc2-c2ccc(Cl)cc2Cl)n1` [LADUVIGLUSIB], the IC50 (Angiopoietin-1 receptor) is reported as greater than 5 µM, the IC50 [1] is reported as greater than 5 µM and the half-life [2] is reported as 1.82 h. For the same molecule, the Activity (Rattus norvegicus [3]) was “Non-Toxic”, the bioavailability [4] was 36% and the concentration at 20 min [5] was 15000 ng/mL. For the same molecule, the half-life [6] was 1.53 h, the Activity (Mus musculus [7]) was “Toxic” and the Activity (Mus musculus [8]) was “Non-Toxic”. The Activity (Rattus norvegicus [9]) was “Non-Toxic”, the Activity (Rattus norvegicus [10]) was “Toxic” and the half-life [11] was 1.53 to 1.63 h. It also gave a bioavailability [12] of 36 to 43%, a Cmax [13] of 400 ng/mL and an AUC [14] of 1420 ng·h/mL. For the same molecule, the clearance [15] was 43 mL/min/kg, the Vd [16] was 3.6 L/kg and the Activity (Rattus norvegicus [17]) was 3.1 ng/mL. For the same molecule, the Activity (Rattus norvegicus [18]) was “Non-Toxic”, the Activity (Rattus norvegicus [19]) was “Non-Toxic” and the Activity (Rattus norvegicus [20]) was “Non-Toxic”. The Activity (Rattus norvegicus [21]) was “Non-Toxic”, the Activity (Rattus norvegicus [22]) was “Non-Toxic” and the Activity (Rattus norvegicus [23]) was “Non-Toxic”. For the same molecule, the Activity (Rattus norvegicus [24]) was “Non-Toxic”, the Activity (Rattus norvegicus [25]) was “Non-Toxic” and the Activity (Rattus norvegicus [26]) was “Non-Toxic”. The Activity (Mus musculus [27]) was “Non-Toxic”, the Activity (Mus musculus [28]) was “Toxic” and the Activity (Rattus norvegicus [29]) was 6.3 ng/mL. It also gave an Activity (Rattus norvegicus [30]) of 5.3 ng/mL, an Activity (Rattus norvegicus [31]) of 4.8 ng/mL and an Activity (Rattus norvegicus [32]) of 5.2 ng/mL. The Activity (Rattus norvegicus [33]) was 0.3 ng/mL, the Activity (Rattus norvegicus [34]) was 0.3 ng/mL and the Activity (Rattus norvegicus [35]) was 0.6 ng/mL. The Activity (Rattus norvegicus [36]) was 0.4 ng/mL.
